# Measurements pooled from the literature.
# TYR: Tyrosinase (TYR, Homo sapiens, UniProt P14679)
# ESR1: Estrogen receptor (ESR1, Homo sapiens, UniProt P03372)
# NR3C1: Glucocorticoid receptor (NR3C1, Homo sapiens, UniProt P04150)
# Si: Sucrase-isomaltase, intestinal (Si, Rattus norvegicus, UniProt P23739)
# Abl2: Abl2 (Mus musculus, UniProt Q4JIM5)
# PIK3C3: Phosphatidylinositol 3-kinase catalytic subunit type 3 (PIK3C3, Homo sapiens, UniProt Q8NEB9)
Compound,target,assay,test system,setting,inhibition [%]
Cc1ccc(C(C)C)cc1NC(=O)COC(=O)/C=C/c1ccccc1,TYR,"enzyme activity, inhibitor",,50 µg/mL,82.3
COc1cc(NC(C)=O)c(Cl)cc1C(=O)Nc1nccs1,ESR1,cell-free assay,,10 µM,1.4
O=C(Nc1ccc(S(=O)(=O)N2CCC(Cl)CC2)cc1)c1ccc([N+](=O)[O-])o1,NR3C1,"ligand displacement, radioligand",,10 µM,19
N#Cc1cc(Cn2c(N3CCCC3)nc3ccccc32)ccc1F,"Alpha-2C adrenergic receptor (ADRA2C, Homo sapiens, UniProt P18825)",ligand displacement,,10 µM,16.1
Cc1ccc(C(C)C)cc1NC(=O)COC(=O)/C=C/c1ccccc1O,TYR,"enzyme activity, inhibitor",,50 µg/mL,53.7
Oc1cccc(Nc2nc(-c3ccc(F)cc3F)cs2)c1,ESR1,cell-free assay,,10 µM,11.2
O=c1c(O[C@@H]2O[C@H](CO)[C@@H](O)[C@H](O)[C@H]2O)c(-c2ccc(O)c(O)c2)oc2cc(O)cc(O)c12,Si,"enzyme activity, inhibitor",,200 µg/mL,61.4
COc1cc(Cl)c(C(=O)N[C@@H](CN[C@H]2CC[C@@H](N)CC2)Cc2ccc(C#N)cc2)cc1-c1ccc(CN[C@H](C)c2ccc(C)cc2)o1,"P2Y purinoceptor 2 (P2RY2, Homo sapiens, UniProt P41231)","calcium signal, antagonist",,10 µM,-25
CCN(CC)c1ccc(C2=NNC(=O)CC2C)cc1[N+](=O)[O-] (centres unmarked),"cGMP-inhibited 3',5'-cyclic phosphodiesterase 3A (PDE3A, Homo sapiens, UniProt Q14432)","enzyme activity, inhibitor",,0.1 µM,95
CCN(Cc1ccccc1C(F)(F)F)C(=O)C1CCN(S(=O)(=O)c2ccc3[nH]ncc3c2)CC1,NR3C1,"ligand displacement, radioligand",,10 µM,1
O=c1c(O[C@@H]2O[C@@H](CO)[C@H](O)[C@H]2O)c(-c2ccc(O)c(O)c2)oc2cc(O)cc(O)c12,Si,"enzyme activity, inhibitor",,25 µg/mL,28.6
Cc1ccc(Nc2nccc(N(C)c3ccc4c(C)n(C)nc4c3)n2)cc1S(N)(=O)=O,Abl2,"enzyme activity, inhibitor",,0.3 µM,38
O=C(c1ccc(F)cc1)N(Cc1ccccc1)C1CCCCC1,"Interleukin-1 receptor type 1 (IL1R1, Homo sapiens, UniProt P14778)",cell-free assay,,10 µM,14
CNc1cc(Oc2cc(C(=O)Nc3cc(N4CCN(C)CC4)cc(C(F)(F)F)c3)ccc2C)ncn1,"PAN2-PAN3 deadenylation complex subunit PAN3 (Homo sapiens, UniProt Q58A45)","target engagement in cells, inhibitor, chemoproteomics",Huh-7,1 µM,-39.3
O=C(c1ccc(Cl)cc1)N(Cc1ccccc1)C1CCCCC1,"5-hydroxytryptamine receptor 1A (HTR1A, Homo sapiens, UniProt P08908)","ligand displacement, radioligand",,10 µM,-12.4
Cc1ccc(C(C)C)cc1NC(=O)COC(=O)c1cccc(O)c1,TYR,"enzyme activity, inhibitor",,50 µg/mL,61.2
CS(=O)(=O)Nc1cccc(-c2csc(NC(=O)CSc3nc4nccnc4c(=O)n3CCc3ccccc3)n2)c1,PIK3C3,"enzyme activity, inhibitor",,10 µM,9
Cc1ccc(C(C)C)cc1NC(=O)COC(=O)/C=C/c1ccc(O)cc1,TYR,"enzyme activity, inhibitor",,50 µg/mL,55.8
O=C1N=C(N2CCCCN2)S/C1=C\c1ccc(F)cc1O,"Nociceptin receptor (OPRL1, Homo sapiens, UniProt P41146)","ligand displacement, radioligand",,10 µM,< 10
CNC(=O)c1cc(Oc2ccc(NC(=O)Nc3ccc(Cl)c(C(F)(F)F)c3)cc2)ccn1,Abl2,"enzyme activity, inhibitor",,10 µM,61
CN1CC(Oc2cnc(C#N)cc2-c2ccn3nc(NC(=O)C4CC4)cc3c2)C1,"Eukaryotic translation initiation factor 2-alpha kinase 1 (EIF2AK1, Homo sapiens, UniProt Q9BQI3)","enzyme activity, inhibitor",,1 µM,-8
O=C(CSc1nc2nccnc2c(=O)n1CCc1ccccc1)Nc1ccccc1,PIK3C3,"enzyme activity, inhibitor",,10 µM,< 20
O=C1OC[C@H]2OC(=O)c3cc(O)c(O)c(O)c3-c3c(O)c(O)c(O)c4c3C(=O)O[C@H]([C@H]3OC(=O)c5c-4c(O)c(O)c(O)c5[C@H]3O)[C@@H]2OC(=O)c2cc(O)c(O)c(O)c2-c2c1cc(O)c(O)c2O,Si,"enzyme activity, inhibitor",,50 µg/mL,28.4
CN(C)C1CCN(CC#Cc2nn(C3CCCC3)c3nc(NCc4ccccc4)ncc23)C1 (centres unmarked),"Inhibitor of nuclear factor kappa-B kinase subunit beta (IKBKB, Homo sapiens, UniProt O14920)","enzyme activity, inhibitor, FRET",,0.1 µM,-1
CC(CN(C)C)C(Oc1cccc2ccccc12)c1cccs1 (centres unmarked),"Norepinephrine transporter (Slc6a2, Rattus norvegicus, UniProt Q9WTR4)","ligand displacement, radioligand",,"10 µM, cell membranes",< 70
Cc1ccc(C(C)C)cc1NC(=O)COC(=O)c1ccc(O)c(O)c1,TYR,"enzyme activity, inhibitor",,50 µg/mL,56.9
